pEC50: −log10 of the molar value.
How the values were obtained:
[1] = target: T1, Adenosine receptor A1 (Homo sapiens) (UniProt P30542); assay: Percent remaining of radioligand [3H]CCPA binding to human adenosine A1 receptor at 10 uM
T1 sequence (whole entry): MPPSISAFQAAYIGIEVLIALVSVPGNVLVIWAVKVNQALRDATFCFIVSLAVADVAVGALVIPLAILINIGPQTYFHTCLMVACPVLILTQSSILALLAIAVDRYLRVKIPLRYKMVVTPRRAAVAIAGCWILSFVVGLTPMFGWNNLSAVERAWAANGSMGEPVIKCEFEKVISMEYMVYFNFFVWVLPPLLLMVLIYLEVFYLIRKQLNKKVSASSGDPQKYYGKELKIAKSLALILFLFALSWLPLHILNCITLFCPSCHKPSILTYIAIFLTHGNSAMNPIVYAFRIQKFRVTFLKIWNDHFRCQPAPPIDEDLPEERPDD
Outline: (§1)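 Radioligand displacement: CHO human A1 receptor membranes (40 μg protein, 2 IU/mL adenosine deaminase) with ~1.0 nM [3H]CCPA plus fixed or increasing compound, 60 min at 25 °C in Tris-HCl. Nonspecific binding defined with 10 μM DPCPX. Ice-cold dilution, GF/B filtration, scintillation counting. Results as % specific binding, control 100%. Means of 2–3 experiments in duplicate.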

[2] = target: T1, Adenosine receptor A1 (Homo sapiens); assay: Percent remaining of radioligand [3H]DPCPX binding to human adenosine A1 receptor at 1 uM
Outline: (§2)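 CHO human A1 receptor membranes (40 μg protein, 2 IU/mL adenosine deaminase) incubated 60 min at 25 °C in Tris-HCl with ~1.6 nM [3H]DPCPX and a fixed compound concentration. Nonspecific binding defined with 10 μM CPA. Filtration on GF/B, scintillation counting. Reported as % specific binding remaining (control 100%, nonspecific 0%). Means of 2–3 experiments in duplicate.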

[3] = target: T1, Adenosine receptor A1 (Homo sapiens); assay: Percent remaining of radioligand [3H]DPCPX binding to human adenosine A1 receptor at 10 uM; outline: as §2
Adenosine receptor A1 [4] = target: T2, Adenosine receptor A1 (Homo sapiens, UniProt P30542); assay: Effective concentration for displacement of [3H]-CCPA from human adenosine A1 receptor after 60 min; outline: as §1
T2 sequence (P30542 whole entry): T1 sequence (whole entry)

Adenosine receptor A1 [5] = target: T2, Adenosine receptor A1; assay: Effective concentration for displacement of [3H]CCPA from human A1 adenosine receptor after 60 min; outline: as §1
[6] = target: T1, Adenosine receptor A1 (Homo sapiens); assay: Dissociation constant for [3H]DPCPX binding to human adenosine A1 receptor plus or minus compound (10 uM); t1/2 = 6.61 min
[7] = target: T1, Adenosine receptor A1 (Homo sapiens); assay: Association constant for [3H]DPCPX binding to human adenosine A1 receptor plus or minus compound (10 uM); appt1/2 = 3.85 min
Outline: (§3)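 Membranes from CHO cells expressing recombinant human A1 receptor (40 μg protein) preincubated 30 min at 25 °C with compound. Association started by adding [3H]DPCPX (0.34–0.36 nM), stopped at time points by rapid dilution, then filtered on GF/B and washed with ice-cold buffer. Membranes carry 2 IU/mL adenosine deaminase.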

[8] = target: T1, Adenosine receptor A1 (Homo sapiens); assay: Dissociation constant for [3H]-CCPA binding to human adenosine A1 receptor plus or minus compound (10 uM); t1/2 = 5.37 min
[9] = target: T1, Adenosine receptor A1 (Homo sapiens); assay: Dissociation constant for [3H]CCPA binding to human adenosine A1 receptor plus or minus compound (7 uM); t1/2 = 6.48 min.
[10] = target: T1, Adenosine receptor A1 (Homo sapiens); assay: Dissociation constant for [3H]DPCPX binding to human adenosine A1 receptor plus or minus compound (7 uM); t1/2 = 5.27 min.
[11] = target: T1, Adenosine receptor A1 (Homo sapiens); assay: Association constant for [3H]DPCPX binding to human Adenosine A1 receptor plus or minus compound (7 uM); appt1/2 = 1.77 min.; outline: as §3

Row | Structure (SMILES) | Remaining [1] | Remaining [2] | Remaining [3] | other results
1 | CC/N=c1\nc(-c2ccccc2)n(-c2ccc(Cl)c(Cl)c2)s1 | 35% | 100% | 90% | 
2 | C/N=c1\nc(-c2ccc(OC)cc2)n(-c2ccccc2)s1 | 35% | 100% | 114% | 
3 | CC/N=c1\nc(-c2ccc(C)cc2)n(-c2ccc(C)cc2)s1 | 32% | 100% | 61% | pEC50 (Adenosine receptor A1 [4]): 5.80
4 | C/N=c1\nc(-c2ccccc2)n(-c2ccc(Cl)c(Cl)c2)s1 | 33% | 94% | 111% | 
5 | C/N=c1\nc(-c2ccc(Cl)cc2)n(-c2ccc(Cl)cc2)s1 | 20% | 93% | 119% | 
6 | CC/N=c1\nc(-c2ccccc2)n(-c2ccc(Cl)cc2)s1 | 30% | 104% | 109% | 
7 | CC/N=c1\nc(-c2ccccc2)n(-c2ccccc2)s1 | 6% | 103% | 114% | 
8 | C/N=c1\nc(-c2ccc(Cl)cc2)n(-c2ccccc2)s1 | 15% | 106% | 119% | 
9 | CC/N=c1\nc(-c2ccc(Cl)cc2)n(-c2ccc(Cl)cc2)s1 | 24% | 95% | 84% | 
10 | CC/N=c1\nc(-c2ccccc2)n(-c2ccc(C)cc2)s1 | 28% | 101% | 105% | 
11 | C/N=c1\nc(-c2ccccc2)n(-c2ccc(C)cc2)s1 | 31% | 99% | 123% | 
12 | C/N=c1\nc(-c2ccccc2)n(-c2ccc(Cl)cc2)s1 | 33% | 94% | 126% | 
13 | CC/N=c1\nc(-c2ccccc2)n(-c2cccc(Cl)c2)s1 | 39% | 101% | 86% | 

Second part, led by results:

Row | Remaining [1] | Remaining [2] | Remaining [3] | Structure (SMILES) | other results
14 | 36% | 96% | 93% | C/N=c1\nc(-c2cccc(Cl)c2)n(-c2cccc(Cl)c2)s1 | 
15 | 24% | 103% | 120% | CC/N=c1\nc(-c2ccccc2)n(-c2ccc(OC)cc2)s1 | 
16 | 225% | 87% | 68% | Cc1sc(N)c(C(=O)c2cccc(C(F)(F)F)c2)c1C | 
17 | 6% | 98% | 75% | CC/N=c1\nc(-c2ccccc2)n(-c2cccc(C)c2)s1 | 
18 | 5% | 99% | 109% | C/N=c1\nc(-c2ccccc2)n(-c2cccc(C)c2)s1 | pEC50 (Adenosine receptor A1 [5]): 6.19
19 | 10% | 104% | 149% | C/N=c1\nc(-c2ccccc2)n(-c2ccccc2)s1 | k off [6]: 0.00184 s⁻¹; kon [7]: 3.5e+06 M⁻¹ s⁻¹; k off [8]: 0.00217 s⁻¹; pEC50 (Adenosine receptor A1 [4]): 5.55
20 | 20% | 104% | 97% | C/N=c1\nc(-c2ccc(C)cc2)n(-c2ccc(C)cc2)s1 | 
21 | 35% | 96% | 108% | C/N=c1\nc(-c2ccccc2)n(-c2cccc(Cl)c2)s1 | 
22 | 24% | 103% | 132% | C/N=c1\nc(-c2ccccc2)n(-c2ccc(OC)cc2)s1 | k off [9]: 0.00184 s⁻¹; k off [10]: 0.00217 s⁻¹; kon [11]: 1.98e+07 M⁻¹ s⁻¹; pEC50 (Adenosine receptor A1 [4]): 5.62

Source: ChEMBL document CHEMBL1148397, “Synthesis and biological evaluation of 2,3,5-substituted [1,2,4]thiadiazoles as allosteric modulators of adenosine receptors” (J Med Chem, 2004)
